Key:
[1] = Metabolic stability in human liver microsomes assessed as half life at 10 uM incubated for 30 mins in presence of NADPH by HPLC analysis; format: ADME, Microsome
Outline: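 Compound (10 µM) was incubated at 37 °C with 0.5 mg/mL pooled HLMs and 1 mM NADPH in 0.1 M KH2PO4 pH 7.4, sampled at 0, 2, 5, 15 and 30 min. Controls without NADPH, or buffer only, ran 0 and 30 min. Parent was quantified by HPLC-fluorescence as % of the 0 min level, n = 3. t1/2 = 0.693/k, with k from regression of ln % remaining versus time.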

[2] = tested on: Jurkat; assay: Growth inhibition of human Jurkat cells incubated for 72 hrs by MTT assay; format: functional
Outline: (§1)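 Leukemia lines were grown in RPMI-1640; the CEM^Vbl-100 medium also contained 100 ng/mL vinblastine. Cells were seeded at 8 × 10³ per well and left 18 h at 37 °C, 5% CO2. Medium was then replaced with fresh medium holding graded compound concentrations (DMSO stocks), in triplicate, for 72 h. Viability was read by MTT, and GI50 = concentration inhibiting proliferation 50%.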

[3] = Metabolic stability in human liver microsomes at 10 uM incubated for 15 mins in presence of NADPH and non-selective CYP inhibitor quercetin by HPLC analysis; format: ADME, Microsome; settings: 0.25 h
Outline: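 Compound (10 µM) was incubated 0 and 15 min at 37 °C with pooled HLMs and 1 mM NADPH in 0.1 M KH2PO4 pH 7.4, with or without 100 µM quercetin. Parent remaining was measured by HPLC-fluorescence relative to 0 min; mean ± SD, n = 3.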

[4] = tested on: MDA-MB-468; assay: Growth inhibition of human MDA-MB-468 cells incubated for 72 hrs by MTT assay; format: functional; settings: MDA-MB-468, 72 h
[5] = tested on: MCF7; assay: Growth inhibition of human MCF7 cells incubated for 72 hrs by MTT assay; format: functional; settings: MCF7, 72 h
[6] = tested on: A2058; assay: Growth inhibition of human A2058 cells incubated for 72 hrs by MTT assay; format: functional; settings: A2058, 72 h
[7] = tested on: RS4-11; assay: Growth inhibition of human RS4:11 cells incubated for 72 hrs by MTT assay; format: functional; settings: RS4-11, 72 h; outline: as §1
[8] = Metabolic stability in human liver microsomes at 10 uM incubated for 30 mins in phosphate buffer at pH 7.4 by HPLC analysis; format: ADME, Microsome; settings: pH 7.4, 0.5 h
Outline: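 Test compound (10 μM, final) incubated at 37 °C with pooled mixed-gender HLMs (0.5 mg/mL) in 0.1 M KH₂PO₄ pH 7.4 without NADPH. Sampled at 0 and 30 min, quenched with ice-cold acetonitrile, centrifuged, supernatant analysed by HPLC with fluorescence detection (ex 344/em 493 nm). Percent remaining calculated from peak area relative to 0 min; mean ± SD, n = 3.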

[9] = Stability in phosphate buffer at pH 7.4 at 10 uM incubated for 30 mins by HPLC analysis; format: physicochemical; settings: pH 7.4, 0.5 h
Outline: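 No microsomes or NADPH: compound (10 μM final) held in 0.1 M KH₂PO₄ pH 7.4 at 37 °C. Samples taken at 0 and 30 min, quenched with ice-cold acetonitrile, centrifuged, analysed by HPLC with fluorescence detection. Percent parent remaining relative to 0 min; mean ± SD, n = 3.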

[10] = tested on: MDA-MB-231; assay: Growth inhibition of human MDA-MB-231 cells incubated for 72 hrs by MTT assay; format: functional; settings: MDA-MB-231, 72 h
[11] = tested on: HeLa; assay: Growth inhibition of human HeLa cells incubated for 72 hrs by MTT assay; format: functional
[12] = Time-dependent metabolic stability in human liver microsomes at 10 uM incubated for 30 mins in presence of NADPH by HPLC analysis; format: ADME, Microsome; settings: 0.5 h
Outline: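 Pooled mixed-gender HLMs (0.5 mg/mL) plus 1 mM NADPH in 0.1 M KH₂PO₄ pH 7.4, compound 10 μM final, 37 °C. Reaction started with microsomes after 3-min equilibration. Stopped with ice-cold acetonitrile at 0, 2, 5, 15, 30 min, then HPLC-fluorescence of supernatant. Percent remaining vs 0 min (mean ± SD, n = 3). Half-life = 0.693/k from linear regression of Ln % remaining vs time.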

[13] = target: Tubulin (Bos taurus) (UniProt Q6B856+Q862L2+Q862F3); assay: Inhibition of [3H]colchicine binding to bovine brain tubulin at 5 uM relative to control
Outline: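 Bovine brain tubulin at 1 µM was incubated with 5 µM [3H]colchicine and the test compound at 5 µM. Inhibition of colchicine binding was measured relative to a control.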

[14] = target: Tubulin (Bos taurus, UniProt Q6B856+Q862L2+Q862F3); assay: Inhibition of bovine brain tubulin polymerization preincubated for 15 mins followed by GTP addition and measured for 20 mins by turbidimetry-based spectrophotometric method
Outline: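 Bovine brain tubulin (10 µM) was preincubated with varying compound concentrations in 0.8 M monosodium glutamate, pH 6.6, for 15 min at 30 °C, then cooled to 0 °C. GTP was added to 0.4 mM final and the mix warmed to 30 °C. Turbidity was followed at 350 nm. IC50 = concentration inhibiting extent of assembly 50% after 20 min.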

[15] = tested on: HT-29; assay: Growth inhibition of human HT-29 cells incubated for 72 hrs by MTT assay; format: functional; settings: HT-29, 72 h
[16] = Growth inhibition of human DND41 cells incubated for 72 hrs by MTT assay; format: functional; settings: DND41, 72 h; outline: as §1
[17] = tested on: A-375; assay: Growth inhibition of human A375 cells incubated for 72 hrs by MTT assay; format: functional; settings: A-375, 72 h
[18] = tested on: HL-60; assay: Growth inhibition of human HL60 cells incubated for 72 hrs by MTT assay; format: functional; settings: HL-60, 72 h; outline: as §1
[19] = Selectivity ratio of GI50 for PHA-stimulated human PBL cells to GI50 for human DND41 cells incubated for 72 hrs by MTT assay
Outline: (§2)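 Leukemia cells (CEM, DND-41, Jurkat) were grown in RPMI-1640 at 8×10³ cells/well and left 18 h. Donor PBL were gradient-separated, held overnight, and non-adherent cells set at 5×10^5 cells/mL with 2.5 µg/mL PHA. Both were exposed 72 h at 37 °C to graded compound concentrations, read by MTT. The ratio is PBL GI50 over leukemia GI50.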

[20] = Selectivity ratio of GI50 for human PBL cells to GI50 for human Jurkat cells incubated for 72 hrs by MTT assay
Outline: as §2, with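 “overnight in RPMI-1640/10% FBS,” for “overnight,”, “without PHA (resting).” for “with 2.5 µg/mL PHA.”, “h” for “h at 37 °C”, “graded” for “graded compound”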

[21] = Metabolic stability in human liver microsomes assessed as parent compound decline at 10 uM incubated for 60 mins in presence of NADPH by HPLC analysis; format: ADME, Microsome; settings: read-out: Drug degradation
Outline: (§3)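 Compound (10 µM) was incubated 0 or 60 min at 37 °C with pooled HLMs (1 mg/mL), with or without 1 mM NADPH, or in buffer only (0.1 M KH2PO4 pH 7.4). Reactions were stopped with ice-cold acetonitrile. Remaining parent was measured by HPLC-fluorescence relative to 0 min; mean ± SD, n = 3.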

[22] = tested on: B16-BL6; assay: Antitumour activity against mouse B16-BL6 cells allografted in C57BL/6 mouse assessed as reduction in tumor mass at 3 mg/kg, ip administrated every other day relative to control; format: functional
Outline: (§4)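 Male C57BL/6 mice (six weeks old) got 2.5×10^5 BL6-B16 murine melanoma cells s.c. in the dorsolateral flank, in PBS. Once tumors were measurable (about 100 mm³), mice were randomized and given drug i.p. every other day in 50 µL DMSO. Vehicle (DMSO) group served as control. Tumor volume = (D × d²)/2; tumor weight taken at end. 5 animals per group, mean ± SEM.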

[23] = Selectivity ratio of GI50 for human PBL cells to GI50 for human DND41 cells incubated for 72 hrs by MTT assay
Outline: as §2, with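 “overnight in RPMI-1640/10% FBS,” for “overnight,”, “without PHA (resting).” for “with 2.5 µg/mL PHA.”, “h” for “h at 37 °C”, “graded” for “graded compound”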

[24] = tested on: CCRF-CEM; assay: Growth inhibition of human CEM cells incubated for 72 hrs by MTT assay; format: functional; outline: as §1
[25] = Growth inhibition of PHA-stimulated human PBL cells incubated for 72 hrs by MTT assay; format: cell-based; settings: PHA-stimulated PBL cells (peripheral blood lymphocytes)
Outline: (§5)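 PBL from healthy donors were isolated on a Lymphoprep gradient, held overnight in RPMI-1640 with 10% FBS, and the non-adherent cells resuspended at 5 × 10^5 cells/mL. Proliferating cultures got 2.5 µg/mL PHA; resting cultures got none. Compound was added at several concentrations for 72 h and viability read by MTT. GI50 reported as mean ± SEM of three experiments.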

[26] = Metabolic stability in human liver microsomes assessed as parent compound decline at 10 uM incubated for 60 mins in absence of NADPH by HPLC analysis; format: ADME, Microsome; settings: read-out: Drug degradation; outline: as §3
[27] = Toxicity in C57BL/6 mouse allografted with mouse B16-BL6 cells assessed as change in body weight at 3 to 7.5 mg/kg, ip administrated every other day; format: organism-based; settings: in vivo
Outline: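 Male six-week-old C57BL/6 mice were given BL6-B16 murine melanoma cells subcutaneously in the dorsolateral flank in PBS. Once tumours reached about 100 mm³, mice were randomised and dosed intraperitoneally every other day with 3.0 or 7.5 mg/kg in DMSO, or vehicle alone. Body weight change was followed; 5 animals per group, mean ± SEM.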

[28] = Selectivity ratio of GI50 for human PBL cells to GI50 for human CEM cells incubated for 72 hrs by MTT assay; format: functional
Outline: as §2, with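 “overnight in RPMI-1640/10% FBS,” for “overnight,”, “without PHA (resting).” for “with 2.5 µg/mL PHA.”, “h” for “h at 37 °C”, “graded” for “graded compound”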

[29] = tested on: B16-BL6; assay: Antitumour activity against mouse B16-BL6 cells allografted in C57BL/6 mouse assessed as reduction in tumor mass at 7.5 mg/kg, ip administrated every other day relative to control; format: functional; outline: as §4
[30] = Selectivity ratio of GI50 for PHA-stimulated human PBL cells to GI50 for human CEM cells incubated for 72 hrs by MTT assay; outline: as §2
[31] = Growth inhibition of multidrug-resistant human CEM/VBL100 cells incubated for 72 hrs by MTT assay; format: functional; settings: CEM/VBL100, 72 h; outline: as §1
[32] = Selectivity ratio of GI50 for PHA-stimulated human PBL cells to GI50 for human Jurkat cells incubated for 72 hrs by MTT assay; outline: as §2
[33] = tested on: B16-BL6; assay: Growth inhibition of mouse B16-BL6 cells incubated for 72 hrs by MTT assay; format: functional; settings: B16-BL6, 72 h
[34] = Growth inhibition of human PBL cells incubated for 72 hrs by MTT assay; format: cell-based; settings: PBL cells (peripheral blood lymphocytes); outline: as §5

GI50 [2] [nM]	GI50 [4] [nM]	GI50 [5] [nM]	GI50 [7] [nM]	GI50 [10] [nM]	GI50 [11] [nM]	inhibition [13] [%]	IC50 [14] [µM]	GI50 [15] [nM]	GI50 [18] [nM]	metabolised at 1 h, 10 µM [21] [%]	GI50 [24] [nM]	metabolised at 1 h, 10 µM [26] [%]	SMILES	GI50 [16] [nM]	RatioGI50 [19]	RatioGI50 [20]	RatioGI50 [23]	GI50 at 72 h [25] [µM]	RatioGI50 [28]	RatioGI50 [30]	also measured
334	43	51.3	293	206	340	12	3.7	447	1440				CCn1ccc2c3c(=O)cc(-c4ccc(F)cc4)[nH]c3ccc21	477							half-life at 10 µM [1]: 10.6 min; Stability [3]: Stable; GI50 [6]: 1180 nM; Stability [8]: Stable; Stability [9]: Stable; Stability [12]: Unstable; GI50 [17]: 69.8 nM
32.4	871	103	56	454	13.3	70	0.38	402	15.1	20	44	20	O=C(c1ccccc1)n1ccc2c3c(=O)cc(-c4cccc(F)c4)[nH]c3ccc21	10.2	10000 - 30000	10000 - 30000	10000 - 30000	17.6	10000 - 30000	10000 - 30000	inhibition in vivo at 3 mg/kg [22]: 16.7%; Activity [27]: Non-Toxic; inhibition in vivo at 7.5 mg/kg [29]: 58.4%; GI50 [31]: 36 nM; RatioGI50 [32]: 10000 - 30000; GI50 [33]: 18 nM; GI50 at 72 h [34]: 45.6 µM
16		0.2	0.3		0.2			0.1	2	20	2.5	20	O=C(c1ccccc1)n1ccc2c3c(=O)cc(-c4ccccc4)[nH]c3ccc21		10000 - 30000	10000 - 30000	10000 - 30000	2.7	10000 - 30000	10000 - 30000	GI50 [31]: 3.1 nM; RatioGI50 [32]: 10000 - 30000; GI50 at 72 h [34]: > 100 µM

From ChEMBL document CHEMBL4334446, “Evaluating the effects of fluorine on biological properties and metabolic stability of some antitubulin 3-substituted 7-phenyl-pyrroloquinolinones” (Eur J Med Chem, 2019)
